Four compounds from ChEMBL document CHEMBL1177801, “Structure-based design and synthesis of pyrrole derivatives as MEK inhibitors” (Bioorg Med Chem Lett, 2010) can be followed below.

Activity calls are given as the source filed them. The rule behind the calls is not given here.

Usually EC50 stands for the concentration needed to bring the measured effect to its halfway point. In general, half-life refers to the time in which the quantity being followed falls by half. A higher half-life goes with slow decline. One may read the MRT as a mean duration of stay, worked out from the concentration-time curve. By bioavailability is commonly meant dose-corrected exposure relative to a reference, in per cent. Read a high bioavailability as good availability. As usually defined, the IC50 is the point on the concentration scale where inhibition reaches its midpoint. Lower therefore signals inhibition by little substance.

The subject of one data set is COLO 205. Kind of data set: Cytotoxicity against human COLO205 cells expressing b-Raf V600E mutant after 72 hrs by MTS assay. The data set is classed as functional, cell-based. To be noted: COLO 205, 72 h. In short, it runs like this:
(§1)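 Human BRAF(V600E) line seeded at 3000–10,000 cells per 96 well, allowed 16 h at 37 °C in humidified 5% CO2. Then exposed 72 h to an eleven-point compound dilution in duplicate. NADH measured by MTS tetrazolium conversion, read at OD 490 nm. EC50 taken from compound concentration vs total NADH.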

A further data set relates to A-375. Kind of data set: Cytotoxicity against human A375 cells expressing b-Raf V600E mutant after 72 hrs by MTS assay. The data set is classed as functional, cell-based. To be noted: A-375, 72 h. In short, it runs like this: as §1
A general note: Formazan colour is commonly taken as a measure of viable cells.

Data set [1] is described as follows: Half life in human liver microsomes. The data set is classed as ADME, Microsome. (In general: Liver microsomes are vesicles of endoplasmic reticulum, rich in cytochrome P450 enzymes.)
The nature of data set [2]: Half life in rat liver microsomes. In kind it is ADME, Microsome.
A short description of data set [3]: Volume of distribution at steady state in rat at 1 mg/kg, iv and 5 mg/kg, po. In kind it is ADME, organism-based. To be noted: in vivo, read-out: Vdss.
Data set [4] is described as follows: Mean residence time in rat at 1 mg/kg, iv. The following applies: in vivo. Details: dose 1 mg/kg, route intravenous. In kind it is ADME, organism-based.
Data set [5] is described as follows: Mean residence time in rat at 5 mg/kg, po. The data set is classed as ADME, organism-based. Details: dose 5 mg/kg, route oral. The following applies: in vivo.
Data set [6] is described as follows: Oral bioavailability in rat at 5 mg/kg. The data set is classed as ADME, organism-based. The following applies: in vivo.
For data set [7], the target named is Dual specificity mitogen-activated protein kinase kinase 1 (Homo sapiens, UniProt Q02750). As to the kind of experiment: Inhibition of MEK1 by cascade assay method. A digest of the protocol:
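Cascade format, compounds serially diluted in DMSO, then in 50 mM HEPES pH 7.3, 10 mM NaCl, 10 mM MgCl2, 0.01% Brij35, 1 mM DTT. Reaction started with 1 nM MEK1 and 400 µM ATP (also run at 10 µM). Product read by IMAP fluorescence polarization. IC50 fitted with standard models.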

Data set [8] in a line: Clearance in rat at 1 mg/kg, iv and 5 mg/kg, po. In kind it is ADME, organism-based. The following applies: in vivo.
In data set [9] the target is Tyrosine-protein kinase ABL1 (Homo sapiens) (UniProt P00519). As to the kind of experiment: Inhibition of Abl1 at 10 uM.
In data set [10] the target is RAC-gamma serine/threonine-protein kinase (Homo sapiens) (UniProt Q9Y243). Kind of data set: Inhibition of AKT3 at 10 uM.
Data set [11] addresses RAF proto-oncogene serine/threonine-protein kinase (Homo sapiens) (UniProt P04049). Kind of data set: Inhibition of c-RAF at 10 uM.
Data set [12] concerns the target Calcium/calmodulin-dependent protein kinase type 1D (Homo sapiens) (UniProt Q8IU85). Kind of data set: Inhibition of CamK1delta at 10 uM.
The target in data set [13] is Cyclin-dependent kinase 2/cyclin A (Homo sapiens) (UniProt P24941+P20248+P78396). Kind of data set: Inhibition of CDK2/cyclinA at 10 uM. In kind it is protein-complex assay.
For data set [14], the target named is Hepatocyte growth factor receptor (Homo sapiens) (UniProt P08581). As to the kind of experiment: Inhibition of c-Met at 10 uM.
Chain of Hepatocyte growth factor receptor (Homo sapiens) (P08581 whole entry): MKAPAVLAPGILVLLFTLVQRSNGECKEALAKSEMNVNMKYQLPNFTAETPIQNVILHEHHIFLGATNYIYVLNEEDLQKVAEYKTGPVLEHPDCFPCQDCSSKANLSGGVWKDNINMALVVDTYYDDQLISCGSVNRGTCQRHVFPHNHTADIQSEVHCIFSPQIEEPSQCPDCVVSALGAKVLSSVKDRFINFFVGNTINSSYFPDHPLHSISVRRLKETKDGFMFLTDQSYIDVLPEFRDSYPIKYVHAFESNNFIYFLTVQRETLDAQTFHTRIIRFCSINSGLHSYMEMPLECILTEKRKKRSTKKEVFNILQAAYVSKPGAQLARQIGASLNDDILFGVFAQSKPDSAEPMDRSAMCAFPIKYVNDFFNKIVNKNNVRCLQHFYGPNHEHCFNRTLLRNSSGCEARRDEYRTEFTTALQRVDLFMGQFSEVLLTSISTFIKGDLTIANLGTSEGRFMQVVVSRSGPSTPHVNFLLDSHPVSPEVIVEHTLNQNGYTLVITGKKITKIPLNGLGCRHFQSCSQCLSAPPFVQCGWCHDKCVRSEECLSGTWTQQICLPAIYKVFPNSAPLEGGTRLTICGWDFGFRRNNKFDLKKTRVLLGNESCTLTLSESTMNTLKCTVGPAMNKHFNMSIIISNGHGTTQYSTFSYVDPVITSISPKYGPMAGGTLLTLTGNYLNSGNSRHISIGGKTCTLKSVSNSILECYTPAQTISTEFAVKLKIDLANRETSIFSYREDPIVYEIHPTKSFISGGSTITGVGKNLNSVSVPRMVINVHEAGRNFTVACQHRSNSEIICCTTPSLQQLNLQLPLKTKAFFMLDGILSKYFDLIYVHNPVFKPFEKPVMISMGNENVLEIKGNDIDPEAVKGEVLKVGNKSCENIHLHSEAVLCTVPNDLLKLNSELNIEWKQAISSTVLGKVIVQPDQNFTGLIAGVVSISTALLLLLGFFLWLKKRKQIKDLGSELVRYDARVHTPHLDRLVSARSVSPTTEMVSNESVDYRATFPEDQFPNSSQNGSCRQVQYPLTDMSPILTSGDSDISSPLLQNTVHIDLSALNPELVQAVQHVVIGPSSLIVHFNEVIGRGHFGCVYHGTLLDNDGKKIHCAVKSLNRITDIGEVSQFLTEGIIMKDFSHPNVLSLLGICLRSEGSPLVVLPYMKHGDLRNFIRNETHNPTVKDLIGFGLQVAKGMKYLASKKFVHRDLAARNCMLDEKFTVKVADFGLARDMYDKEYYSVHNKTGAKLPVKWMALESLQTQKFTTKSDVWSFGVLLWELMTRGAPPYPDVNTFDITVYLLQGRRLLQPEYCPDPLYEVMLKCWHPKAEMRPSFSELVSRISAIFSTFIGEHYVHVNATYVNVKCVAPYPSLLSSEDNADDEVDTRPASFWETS
In data set [15] the target is Proto-oncogene tyrosine-protein kinase Src (Homo sapiens) (UniProt P12931). Kind of data set: Inhibition of c-SRC at 10 uM.
For data set [16], the target named is Epidermal growth factor receptor (Homo sapiens) (UniProt P00533). As to the kind of experiment: Inhibition of EGFR at 10 uM.
Chain of Epidermal growth factor receptor (Homo sapiens) (P00533 whole entry): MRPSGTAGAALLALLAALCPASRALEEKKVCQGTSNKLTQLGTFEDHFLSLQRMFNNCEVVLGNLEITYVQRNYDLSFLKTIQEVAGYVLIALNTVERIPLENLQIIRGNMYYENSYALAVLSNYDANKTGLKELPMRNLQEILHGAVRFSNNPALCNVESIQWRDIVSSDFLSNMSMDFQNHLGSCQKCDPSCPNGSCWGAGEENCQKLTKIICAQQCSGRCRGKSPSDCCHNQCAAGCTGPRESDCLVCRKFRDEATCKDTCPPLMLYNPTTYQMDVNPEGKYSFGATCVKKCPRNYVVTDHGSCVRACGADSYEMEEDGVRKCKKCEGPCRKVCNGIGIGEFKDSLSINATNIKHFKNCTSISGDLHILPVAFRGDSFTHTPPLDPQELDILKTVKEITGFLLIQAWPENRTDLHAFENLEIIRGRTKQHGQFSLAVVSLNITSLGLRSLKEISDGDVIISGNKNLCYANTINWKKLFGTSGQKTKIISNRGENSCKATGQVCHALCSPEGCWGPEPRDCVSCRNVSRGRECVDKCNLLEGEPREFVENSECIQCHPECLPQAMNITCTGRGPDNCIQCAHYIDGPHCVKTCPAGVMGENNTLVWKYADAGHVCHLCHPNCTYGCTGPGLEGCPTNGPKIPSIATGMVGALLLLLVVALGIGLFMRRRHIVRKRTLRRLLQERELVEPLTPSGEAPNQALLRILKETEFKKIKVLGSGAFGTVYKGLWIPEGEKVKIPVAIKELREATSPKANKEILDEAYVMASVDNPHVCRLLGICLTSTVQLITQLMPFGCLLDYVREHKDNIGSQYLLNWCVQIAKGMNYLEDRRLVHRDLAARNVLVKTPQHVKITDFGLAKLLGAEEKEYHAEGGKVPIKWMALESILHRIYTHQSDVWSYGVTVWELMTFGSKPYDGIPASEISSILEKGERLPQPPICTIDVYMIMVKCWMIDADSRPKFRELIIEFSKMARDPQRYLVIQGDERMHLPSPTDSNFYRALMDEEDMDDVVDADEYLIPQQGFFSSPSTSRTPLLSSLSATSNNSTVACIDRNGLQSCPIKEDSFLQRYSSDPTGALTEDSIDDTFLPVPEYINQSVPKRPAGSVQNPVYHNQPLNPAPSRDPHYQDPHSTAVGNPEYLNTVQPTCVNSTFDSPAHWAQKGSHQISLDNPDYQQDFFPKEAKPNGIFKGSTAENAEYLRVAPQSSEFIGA
The target in data set [17] is Glycogen synthase kinase-3 beta (Homo sapiens) (UniProt P49841). As to the kind of experiment: Inhibition of GSK3-beta at 10 uM.
Data set [18] concerns the target Insulin receptor (Homo sapiens) (UniProt P06213). As to the kind of experiment: Inhibition of insulin receptor at 10 uM.
Data set [19] deals with T1, Tyrosine-protein kinase JAK3 (Homo sapiens) (UniProt P52333).
T1 sequence (whole entry): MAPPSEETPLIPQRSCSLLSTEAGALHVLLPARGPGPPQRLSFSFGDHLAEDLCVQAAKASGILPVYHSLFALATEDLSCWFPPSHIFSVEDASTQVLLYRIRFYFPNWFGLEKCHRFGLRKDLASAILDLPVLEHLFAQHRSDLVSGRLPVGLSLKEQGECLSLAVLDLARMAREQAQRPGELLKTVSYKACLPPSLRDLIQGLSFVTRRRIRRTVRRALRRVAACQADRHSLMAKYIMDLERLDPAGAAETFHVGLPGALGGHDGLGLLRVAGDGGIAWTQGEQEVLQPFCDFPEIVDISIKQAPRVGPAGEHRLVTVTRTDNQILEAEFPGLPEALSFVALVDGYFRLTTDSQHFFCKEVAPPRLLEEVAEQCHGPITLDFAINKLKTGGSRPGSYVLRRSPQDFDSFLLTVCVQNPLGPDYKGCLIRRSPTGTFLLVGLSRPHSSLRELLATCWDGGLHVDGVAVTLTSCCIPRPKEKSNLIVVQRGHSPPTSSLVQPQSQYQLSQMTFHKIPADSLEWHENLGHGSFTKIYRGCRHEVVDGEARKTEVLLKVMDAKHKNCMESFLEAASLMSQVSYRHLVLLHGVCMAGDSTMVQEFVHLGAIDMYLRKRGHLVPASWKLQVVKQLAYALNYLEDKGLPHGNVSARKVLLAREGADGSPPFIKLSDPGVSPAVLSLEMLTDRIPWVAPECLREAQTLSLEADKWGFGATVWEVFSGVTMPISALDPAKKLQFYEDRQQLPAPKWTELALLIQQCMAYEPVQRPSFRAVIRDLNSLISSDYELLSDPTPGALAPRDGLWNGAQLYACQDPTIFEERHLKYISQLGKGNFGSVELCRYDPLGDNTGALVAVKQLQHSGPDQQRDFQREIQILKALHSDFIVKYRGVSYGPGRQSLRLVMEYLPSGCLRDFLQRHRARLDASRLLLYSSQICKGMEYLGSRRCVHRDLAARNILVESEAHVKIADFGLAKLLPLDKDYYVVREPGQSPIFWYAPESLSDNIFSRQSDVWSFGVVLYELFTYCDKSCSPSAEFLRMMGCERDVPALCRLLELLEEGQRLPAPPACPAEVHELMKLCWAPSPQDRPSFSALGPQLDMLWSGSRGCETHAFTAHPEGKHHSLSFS
As to the kind of experiment: Inhibition of JAK3 at 10 uM.

For data set [20], the target named is Mitogen-activated protein kinase 14 (Homo sapiens) (UniProt Q16539). Kind of data set: Inhibition of P38alpha at 10 uM.
Chain of Mitogen-activated protein kinase 14 (Homo sapiens) (Q16539 whole entry): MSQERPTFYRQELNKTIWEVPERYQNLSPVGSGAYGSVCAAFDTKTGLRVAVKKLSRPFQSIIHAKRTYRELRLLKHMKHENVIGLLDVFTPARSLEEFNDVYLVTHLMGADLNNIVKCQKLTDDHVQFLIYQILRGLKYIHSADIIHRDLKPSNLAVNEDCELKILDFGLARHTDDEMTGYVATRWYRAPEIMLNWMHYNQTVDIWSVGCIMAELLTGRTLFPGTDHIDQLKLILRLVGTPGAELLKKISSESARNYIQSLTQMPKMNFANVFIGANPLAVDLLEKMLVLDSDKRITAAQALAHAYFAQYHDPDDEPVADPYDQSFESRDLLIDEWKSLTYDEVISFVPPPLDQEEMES
In data set [21] the target is Platelet-derived growth factor receptor beta (Homo sapiens) (UniProt P09619). Kind of data set: Inhibition of PDGFRbeta at 10 uM.
The target of data set [22] is Protein kinase C alpha type (Homo sapiens) (UniProt P17252). Kind of data set: Inhibition of PKCalpha at 10 uM.
Data set [23] deals with Serine/threonine-protein kinase PLK3 (Homo sapiens) (UniProt Q9H4B4). Kind of data set: Inhibition of PLK3 at 10 uM.
Data set [24] has as its target Tyrosine-protein kinase SYK (Homo sapiens) (UniProt P43405). As to the kind of experiment: Inhibition of Syk at 10 uM.
Data set [25] concerns the target Angiopoietin-1 receptor (Homo sapiens) (UniProt Q02763). As to the kind of experiment: Inhibition of Tie2 at 10 uM.
Data set [26] concerns the target 3-phosphoinositide-dependent protein kinase 1 (PDPK1) (Homo sapiens) (UniProt O15530). Kind of data set: Inhibition of PDK1 at 10 uM.

Chain of Dual specificity mitogen-activated protein kinase kinase 1 (Q02750 whole entry): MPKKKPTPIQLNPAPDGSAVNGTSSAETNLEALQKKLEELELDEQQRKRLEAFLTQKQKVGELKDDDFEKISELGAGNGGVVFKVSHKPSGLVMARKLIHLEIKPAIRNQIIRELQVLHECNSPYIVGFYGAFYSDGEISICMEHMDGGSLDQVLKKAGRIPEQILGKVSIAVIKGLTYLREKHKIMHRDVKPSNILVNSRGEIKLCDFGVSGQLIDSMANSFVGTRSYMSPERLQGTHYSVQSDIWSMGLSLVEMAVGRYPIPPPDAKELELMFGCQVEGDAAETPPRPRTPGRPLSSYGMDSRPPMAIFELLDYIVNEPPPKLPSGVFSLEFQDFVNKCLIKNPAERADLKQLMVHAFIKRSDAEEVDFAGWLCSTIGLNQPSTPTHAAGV
Chain of 3-phosphoinositide-dependent protein kinase 1 (PDPK1) (Homo sapiens) (O15530 whole entry, looked up): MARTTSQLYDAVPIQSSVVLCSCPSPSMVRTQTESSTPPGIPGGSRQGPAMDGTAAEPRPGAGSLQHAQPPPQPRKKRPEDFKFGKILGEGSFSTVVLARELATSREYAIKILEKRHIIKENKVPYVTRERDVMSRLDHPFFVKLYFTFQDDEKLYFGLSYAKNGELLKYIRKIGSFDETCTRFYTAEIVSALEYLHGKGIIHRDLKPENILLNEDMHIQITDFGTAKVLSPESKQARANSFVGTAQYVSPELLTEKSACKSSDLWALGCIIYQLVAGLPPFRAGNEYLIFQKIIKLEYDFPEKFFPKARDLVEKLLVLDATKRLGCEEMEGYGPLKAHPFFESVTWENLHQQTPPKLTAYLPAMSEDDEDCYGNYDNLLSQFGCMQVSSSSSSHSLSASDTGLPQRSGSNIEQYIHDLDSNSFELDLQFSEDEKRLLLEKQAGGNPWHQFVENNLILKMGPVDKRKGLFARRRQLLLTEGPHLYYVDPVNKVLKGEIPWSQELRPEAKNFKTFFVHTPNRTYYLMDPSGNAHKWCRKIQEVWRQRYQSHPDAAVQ
Chain of Calcium/calmodulin-dependent protein kinase type 1D (Homo sapiens) (Q8IU85 whole entry, looked up): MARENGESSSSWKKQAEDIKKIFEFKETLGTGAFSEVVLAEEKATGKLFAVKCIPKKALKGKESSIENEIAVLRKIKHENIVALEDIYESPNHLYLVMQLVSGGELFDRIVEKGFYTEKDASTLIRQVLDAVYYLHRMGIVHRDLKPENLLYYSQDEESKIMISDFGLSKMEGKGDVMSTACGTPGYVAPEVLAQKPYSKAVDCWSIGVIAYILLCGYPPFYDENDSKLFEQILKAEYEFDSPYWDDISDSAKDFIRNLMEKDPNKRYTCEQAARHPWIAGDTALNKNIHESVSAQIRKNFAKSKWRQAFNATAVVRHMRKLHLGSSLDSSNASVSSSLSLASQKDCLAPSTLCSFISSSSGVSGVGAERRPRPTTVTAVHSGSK

Take `CC(=O)c1cc(C(=O)NOCCO)c(Nc2ccc(I)cc2F)n1C`: the EC50 in the data set with COLO 205 turned out to be 12 nM; with A-375, 14 nM. Further, the half-life in data set [1] came out at 36 min; in data set [2], 14 min. Besides, in [3], the Vd was 2.9 L/kg. For the same compound, the values for the MRT in data set [4] and in data set [5] were 55.8 min and 384 min, respectively. Moreover, in data set [6], the bioavailability was 46%.
Compound `CC(=O)c1c(Cl)c(C(=O)NOC[C@H](O)CO)c(Nc2ccc(I)cc2F)n1C` yielded a 50% inhibitory concentration (IC50) in [7] of 32 nM. In addition, the values for the EC50 in the data set on COLO 205 and in the data set with A-375 were 23 nM and 46 nM, respectively. In addition, the values for the half-life in data set [1] and in [2] were 52 min and 23 min, respectively. In [8], the clearance is 7.1 mL/min/kg. In [3], the Vd turned out to be 0.361 L/kg. The MRT in data set [4] amounted to 51 min; in data set [5] it was 246 min. The compound further registered a bioavailability in [6] of 40%.
As for `CC(=O)c1cc(C(=O)N2CC(O)C2)c(Nc2ccc(I)cc2F)n1C`, in [7], it took 30 nM to reach half-maximal inhibition (IC50). Further, the results for the EC50 in the data set with COLO 205 and in the data set with A-375 were 32 nM and 97 nM, respectively. Also, the half-life in [1] amounted to 15 min; in data set [2] it was 13 min. Also, the inhibition result in data set [9], in data set [10], in data set [11], in [12], in data set [13] and in data set [14] was “inactive” each time. Moreover, the inhibition result in [15], in [16], in data set [17], in data set [18], in [19] and in data set [20] was “inactive” in each case. For the same compound, the inhibition result in data set [21], in [22], in [23], in data set [24], in data set [25] and in data set [26] was “inactive” throughout.
For the compound `CC(=O)c1cc(C(=O)NOC[C@H](O)CO)c(Nc2ccc(I)cc2F)n1C`, the IC50 in data set [7] turned out to be 20 nM. In addition, the EC50 in the data set with COLO 205 came to 33 nM; with A-375 it was 36 nM. Also, the figures for the half-life in [1] and in data set [2] were more than 200 min and 29 min, respectively. The compound further gave a clearance in data set [8] of 48 mL/min/kg. In addition, in [3], the Vd turned out to be 2.1 L/kg. Further, the mean residence time MRT is 43.2 min in data set [4] and 444 min in data set [5]. Moreover, the bioavailability in data set [6] is 19%.
